Source: ChEMBL document CHEMBL1156256, “Poly(ethylene glycol) (PEG-400) as an alternative reaction solvent for the synthesis of some new 1-(4-(4'-chlorophenyl)-2-thiazolyl)-3-aryl-5-(2-butyl-4-chloro-1H-imidazol-5yl)-2-pyrazolines and their in vitro antimicrobial evaluation” (2010)
Values after ≈ are worked out from the molar mass of the structure shown.

How the values were obtained:
Escherichia coli = test: Antibacterial activity against Escherichia coli MTCC 2939 after 24 hrs by agar diffusion method; type: functional; conditions: for MIC: Escherichia coli, MTCC 2939, 24 h
How it was run: (§1)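 Agar well diffusion following NCCLS. Bacteria kept on nutrient agar slants at 37 ± 0.5 °C for 24 h. Nutrient agar plates seeded with 0.1 mL of culture suspension in 0.85% sterile saline (10⁵ CFU/mL). Plates incubated at 37 ± 0.5 °C for 24 h. Zone of inhibition recorded in mm, and MIC noted. 1% DMSO used as control.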

Salmonella enterica = test: Antibacterial activity against Salmonella typhi MTCC 98 after 24 hrs by agar diffusion method; type: functional, Salmonella enterica subsp. enterica serovar Typhi; conditions: for MIC: Salmonella enterica, MTCC 98, 24 h
How it was run: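 NCCLS agar diffusion. Strain kept on nutrient agar slant at 37 ± 0.5 °C for 24 h. Nutrient agar plates seeded with 0.1 mL of a 10⁵ CFU/mL suspension in sterile 0.85% saline. Plates incubated at 37 ± 0.5 °C for 24 h. Read-out: zone of inhibition (mm) and MIC.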

Staphylococcus aureus = test: Antibacterial activity against Staphylococcus aureus MTCC 96 after 24 hrs by agar diffusion method; type: functional; conditions: for MIC: Staphylococcus aureus, MTCC 96, 24 h; how it was run: as §1
Bacillus subtilis = test: Antibacterial activity against Bacillus subtilis MTCC 441 after 24 hrs by agar diffusion method; type: functional; conditions: for MIC: Bacillus subtilis, MTCC 441, 24 h; how it was run: as §1
Aspergillus niger = test: Antifungal activity against Aspergillus niger MTCC 281 after 24 to 48 hrs by agar diffusion method; type: functional; conditions: for MIC: Aspergillus niger, MTCC 281
How it was run: (§2)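 Fungi grown on potato dextrose agar slants at 27 ± 0.2 °C for 24–48 h until sporulation. Spores suspended in sterile water with 1% Tween-80 and counted by haemocytometer (10⁶ CFU/mL). 0.1 mL spread on 2% agar PDA plates and held at 27 °C for 12 h. Wells then received 0.1 mL of compound at graded concentrations for MIC. Plates refrigerated 20 min for diffusion, then incubated at 27 ± 0.2 °C for […]. Zone read in mm. 1% DMSO used as control.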

Trichoderma viride = test: Antifungal activity against Trichoderma viride MTCC 167 after 24 to 48 hrs by agar diffusion method; type: functional; conditions: for MIC: Trichoderma viride, MTCC 167; how it was run: as §2
Penicillium chrysogenum = test: Antifungal activity against Penicillium chrysogenum MTCC 160 after 24 to 48 hrs by agar diffusion method; type: functional; conditions: for MIC: Penicillium chrysogenum, MTCC 160; how it was run: as §2
Candida albicans = test: Antifungal activity against Candida albicans MTCC 183 after 24 to 48 hrs by agar diffusion method; type: functional; conditions: for MIC: Candida albicans, MTCC 183; how it was run: as §2
Fusarium verticillioides = test: Antifungal activity against Fusarium moniliforme MTCC 156 after 24 to 48 hrs by agar diffusion method; type: functional; conditions: for MIC: Fusarium verticillioides, MTCC 156; how it was run: as §2

**Q.** Which “inhibition zone (IZ)” value (Escherichia coli) does the source give for `CCCCc1nc(Cl)c(C2CC(c3cc(C)cc(Br)c3O)=NN2c2nc(-c3ccc(Cl)cc3)cs2)[nH]1` (stereo not given) here?
**A.** 16 mm

**Q.** What about the MIC (Escherichia coli) of the same compound?
**A.** 25 mg/L (≈ 41.3 µM)

**Q.** What about the “inhibition zone (IZ)” value (Salmonella enterica) of the same compound?
**A.** 12 mm

**Q.** What about the MIC (Salmonella enterica) of the same compound?
**A.** 50 mg/L (≈ 82.6 µM)

**Q.** And the “inhibition zone (IZ)” value (Staphylococcus aureus)?
**A.** 12 mm

**Q.** And the MIC (Staphylococcus aureus)?
**A.** 50 mg/L (≈ 82.6 µM)

**Q.** What about the “inhibition zone (IZ)” value (Bacillus subtilis) of the same compound?
**A.** 14 mm

**Q.** And the MIC (Bacillus subtilis)?
**A.** 50 mg/L (≈ 82.6 µM)

**Q.** What about the “inhibition zone (IZ)” value (Aspergillus niger) of the same compound?
**A.** 10 mm

**Q.** And the MIC (Aspergillus niger)?
**A.** 50 mg/L (≈ 82.6 µM)

**Q.** And the “inhibition zone (IZ)” value (Trichoderma viride)?
**A.** 14 mm

**Q.** And the MIC (Trichoderma viride)?
**A.** 25 mg/L (≈ 41.3 µM)

**Q.** And the “inhibition zone (IZ)” value (Penicillium chrysogenum)?
**A.** 13 mm

**Q.** And the MIC (Penicillium chrysogenum)?
**A.** 50 mg/L (≈ 82.6 µM)

**Q.** What about the “inhibition zone (IZ)” value (Candida albicans) of the same compound?
**A.** 12 mm

**Q.** And the MIC (Candida albicans)?
**A.** 25 mg/L (≈ 41.3 µM)

**Q.** What about the “inhibition zone (IZ)” value (Fusarium verticillioides) of the same compound?
**A.** 9 mm

**Q.** And the MIC (Fusarium verticillioides)?
**A.** 50 mg/L (≈ 82.6 µM)

**Q.** With `CCCCc1nc(Cl)c(C2CC(c3ccc(OC)cc3)=NN2c2nc(-c3ccc(Cl)cc3)cs2)[nH]1` (stereo not given) as the compound, how does the “inhibition zone (IZ)” value (Escherichia coli) read?
**A.** 16 mm

**Q.** And the MIC (Escherichia coli)?
**A.** 25 mg/L (≈ 47.5 µM)

**Q.** What about the “inhibition zone (IZ)” value (Salmonella enterica) of the same compound?
**A.** 14 mm

**Q.** What about the MIC (Salmonella enterica) of the same compound?
**A.** 50 mg/L (≈ 95 µM)

**Q.** What about the “inhibition zone (IZ)” value (Staphylococcus aureus) of the same compound?
**A.** 18 mm

**Q.** And the MIC (Staphylococcus aureus)?
**A.** 25 mg/L (≈ 47.5 µM)

**Q.** And the “inhibition zone (IZ)” value (Bacillus subtilis)?
**A.** 16 mm

**Q.** What about the MIC (Bacillus subtilis) of the same compound?
**A.** 25 mg/L (≈ 47.5 µM)

**Q.** What about the “inhibition zone (IZ)” value (Aspergillus niger) of the same compound?
**A.** 16 mm

**Q.** And the MIC (Aspergillus niger)?
**A.** 25 mg/L (≈ 47.5 µM)

**Q.** What about the “inhibition zone (IZ)” value (Trichoderma viride) of the same compound?
**A.** 14 mm

**Q.** What about the MIC (Trichoderma viride) of the same compound?
**A.** 25 mg/L (≈ 47.5 µM)

**Q.** What about the “inhibition zone (IZ)” value (Penicillium chrysogenum) of the same compound?
**A.** 12 mm

**Q.** And the MIC (Penicillium chrysogenum)?
**A.** 50 mg/L (≈ 95 µM)

**Q.** What about the “inhibition zone (IZ)” value (Candida albicans) of the same compound?
**A.** 14 mm

**Q.** What about the MIC (Candida albicans) of the same compound?
**A.** 25 mg/L (≈ 47.5 µM)

**Q.** What about the “inhibition zone (IZ)” value (Fusarium verticillioides) of the same compound?
**A.** 12 mm

**Q.** What about the MIC (Fusarium verticillioides) of the same compound?
**A.** 25 mg/L (≈ 47.5 µM)

**Q.** Which “inhibition zone (IZ)” value (Escherichia coli) does the source give for `CCCCc1nc(Cl)c(C2CC(c3cc(C)cc(I)c3O)=NN2c2nc(-c3ccc(Cl)cc3)cs2)[nH]1` (stereo not given) here?
**A.** 14 mm

**Q.** And the MIC (Escherichia coli)?
**A.** 50 mg/L (≈ 76.6 µM)

**Q.** What about the “inhibition zone (IZ)” value (Salmonella enterica) of the same compound?
**A.** 15 mm

**Q.** What about the MIC (Salmonella enterica) of the same compound?
**A.** 25 mg/L (≈ 38.3 µM)

**Q.** What about the “inhibition zone (IZ)” value (Staphylococcus aureus) of the same compound?
**A.** 15 mm

**Q.** What about the MIC (Staphylococcus aureus) of the same compound?
**A.** 25 mg/L (≈ 38.3 µM)

**Q.** What about the “inhibition zone (IZ)” value (Bacillus subtilis) of the same compound?
**A.** 12 mm

**Q.** And the MIC (Bacillus subtilis)?
**A.** 50 mg/L (≈ 76.6 µM)

**Q.** And the “inhibition zone (IZ)” value (Aspergillus niger)?
**A.** 14 mm

**Q.** And the MIC (Aspergillus niger)?
**A.** 25 mg/L (≈ 38.3 µM)

**Q.** And the “inhibition zone (IZ)” value (Trichoderma viride)?
**A.** 14 mm

**Q.** What about the MIC (Trichoderma viride) of the same compound?
**A.** 25 mg/L (≈ 38.3 µM)

**Q.** And the “inhibition zone (IZ)” value (Penicillium chrysogenum)?
**A.** 12 mm

**Q.** What about the MIC (Penicillium chrysogenum) of the same compound?
**A.** 25 mg/L (≈ 38.3 µM)

**Q.** And the “inhibition zone (IZ)” value (Candida albicans)?
**A.** 11 mm

**Q.** What about the MIC (Candida albicans) of the same compound?
**A.** 50 mg/L (≈ 76.6 µM)

**Q.** And the “inhibition zone (IZ)” value (Fusarium verticillioides)?
**A.** 10 mm

**Q.** And the MIC (Fusarium verticillioides)?
**A.** 50 mg/L (≈ 76.6 µM)

**Q.** How did the “inhibition zone (IZ)” value (Escherichia coli) turn out when `CCCCc1nc(Cl)c(C2CC(c3cc(Cl)cc(I)c3O)=NN2c2nc(-c3ccc(Cl)cc3)cs2)[nH]1` (stereo not given) was run?
**A.** 20 mm

**Q.** What about the MIC (Escherichia coli) of the same compound?
**A.** 25 mg/L (≈ 37.2 µM)

**Q.** What about the “inhibition zone (IZ)” value (Salmonella enterica) of the same compound?
**A.** 16 mm

**Q.** And the MIC (Salmonella enterica)?
**A.** 25 mg/L (≈ 37.2 µM)

**Q.** And the “inhibition zone (IZ)” value (Staphylococcus aureus)?
**A.** 18 mm

**Q.** And the MIC (Staphylococcus aureus)?
**A.** 25 mg/L (≈ 37.2 µM)

**Q.** And the “inhibition zone (IZ)” value (Bacillus subtilis)?
**A.** 21 mm

**Q.** What about the MIC (Bacillus subtilis) of the same compound?
**A.** 25 mg/L (≈ 37.2 µM)

**Q.** And the “inhibition zone (IZ)” value (Aspergillus niger)?
**A.** 15 mm

**Q.** And the MIC (Aspergillus niger)?
**A.** 25 mg/L (≈ 37.2 µM)

**Q.** What about the “inhibition zone (IZ)” value (Trichoderma viride) of the same compound?
**A.** 16 mm

**Q.** And the MIC (Trichoderma viride)?
**A.** 25 mg/L (≈ 37.2 µM)

**Q.** And the “inhibition zone (IZ)” value (Penicillium chrysogenum)?
**A.** 14 mm

**Q.** What about the MIC (Penicillium chrysogenum) of the same compound?
**A.** 25 mg/L (≈ 37.2 µM)

**Q.** And the “inhibition zone (IZ)” value (Candida albicans)?
**A.** 15 mm

**Q.** What about the MIC (Candida albicans) of the same compound?
**A.** 25 mg/L (≈ 37.2 µM)

**Q.** And the “inhibition zone (IZ)” value (Fusarium verticillioides)?
**A.** 12 mm

**Q.** What about the MIC (Fusarium verticillioides) of the same compound?
**A.** 25 mg/L (≈ 37.2 µM)

**Q.** Which results are given for `CCCCc1nc(Cl)c(C2CC(c3cc(Cl)c(C)c(I)c3O)=NN2c2nc(-c3ccc(Cl)cc3)cs2)[nH]1` (stereo not given)?
**A.** inhibition zone (IZ) (Escherichia coli): 18 mm; MIC (Escherichia coli): 25 mg/L (≈ 36.4 µM); inhibition zone (IZ) (Salmonella enterica): 16 mm; MIC (Salmonella enterica): 25 mg/L (≈ 36.4 µM); inhibition zone (IZ) (Staphylococcus aureus): 14 mm; MIC (Staphylococcus aureus): 50 mg/L (≈ 72.8 µM); inhibition zone (IZ) (Bacillus subtilis): 19 mm; MIC (Bacillus subtilis): 25 mg/L (≈ 36.4 µM); inhibition zone (IZ) (Aspergillus niger): 14 mm; MIC (Aspergillus niger): 25 mg/L (≈ 36.4 µM); inhibition zone (IZ) (Trichoderma viride): 12 mm; MIC (Trichoderma viride): 25 mg/L (≈ 36.4 µM); inhibition zone (IZ) (Penicillium chrysogenum): 15 mm; MIC (Penicillium chrysogenum): 25 mg/L (≈ 36.4 µM); inhibition zone (IZ) (Candida albicans): 13 mm; MIC (Candida albicans): 25 mg/L (≈ 36.4 µM); inhibition zone (IZ) (Fusarium verticillioides): 14 mm; MIC (Fusarium verticillioides): 25 mg/L (≈ 36.4 µM)
